Bioassay records from PubChem BioAssay.
GalR3 antag: blocks the human galanin receptor 3. 360,000 tested, 0.44% active. O60755. inhibition, % at 3 µM. HEK293 GalR3-CNG cAMP membrane potential fluorescence; galR3 body fused to GalR1 C-terminus;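 active means inhibition above the screen-wide average plus 3 SD, cut at about 13% in these data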;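 further: forskolin and galanin both at EC90 stimulate the cells; cAMP rise reported by CNG channel membrane potential dye signal; 0% = forskolin plus galanin with DMSO and 100% = forskolin alone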
Target sequence (O60755 1-299 limits assumed): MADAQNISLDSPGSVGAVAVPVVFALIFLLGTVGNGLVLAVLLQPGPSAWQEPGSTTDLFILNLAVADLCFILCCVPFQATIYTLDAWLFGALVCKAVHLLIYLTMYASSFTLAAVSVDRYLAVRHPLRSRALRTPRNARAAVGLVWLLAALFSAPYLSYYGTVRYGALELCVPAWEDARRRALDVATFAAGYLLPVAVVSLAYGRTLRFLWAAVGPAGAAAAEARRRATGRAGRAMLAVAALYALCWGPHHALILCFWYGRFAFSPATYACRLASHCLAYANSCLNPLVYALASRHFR
OX1R antag-1: antagonists of human orexin 1 receptor (OX1R); OX1R-expressing cells, FRET antagonist read-out; O43613; inhibition, % at 6.6 µM; 330,000 tested, 1.8% active; in the data active means inhibition mostly above about 38%, no sharp cut-off; inactive means mostly below about 40%;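 further: 0% = agonist challenge alone and 100% = reference antagonist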
CHO parental Ca: signal in parental CHO cells, OX1R antagonist counter-screen; parental CHO-K1, ATP-induced calcium, Fluo-8 fluorescence; inhibition, % at 5.6 µM; 330,000 tested, 0.63% active; AID 463079;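 active means inhibition above that plate's mean sample inhibition plus 3 SD, cut at about 26% in these data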;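 further: 0% = ATP-challenged DMSO wells and 100% = DMSO wells without ATP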
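Measured by: calcium-sensitive Fluo-8 fluorescence / Test system: CHO parental line / Controls: ATP-challenged DMSO wells low, unchallenged DMSO wells high / Measure: % inhibition / Compound: single nominal dose of 5.6 µM per compound / Replicates: single well per compound, no replicates / Reagent: ATP as calcium-mobilizing challenge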
OX1R antag-2: blocks the human orexin 1 receptor; O43613; CHO/OX1R cells, Fluo-8 calcium fluorescence, orexin A; inhibition, % at 5 µM; 330,000 tested, 0.43% active; AID 434989;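 active means inhibition above its plate's threshold, mean inhibition of all tested compounds on the plate plus 3 SD, cut at about 37% in these data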;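 further: 0% = orexin A challenge wells and 100% = SB-334867-A antagonist wells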
TAAR1 antag: human TAAR1 antagonism. Q96RJ0. inhibition, % at 3 µM. 360,000 tested, 1.5% active. CHO RD-HGA16 TAAR1, Fluo-8 calcium fluorescence, antagonist. AID 624466;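 active means inhibition above a per-plate cutoff, the mean inhibition of test compounds on that plate plus 3 SD, cut at about 49% in these data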;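 further: 0% = DMSO plus EC80 beta-PEA response and 100% = DMSO alone without agonist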
Target sequence (Q96RJ0 whole entry, looked up): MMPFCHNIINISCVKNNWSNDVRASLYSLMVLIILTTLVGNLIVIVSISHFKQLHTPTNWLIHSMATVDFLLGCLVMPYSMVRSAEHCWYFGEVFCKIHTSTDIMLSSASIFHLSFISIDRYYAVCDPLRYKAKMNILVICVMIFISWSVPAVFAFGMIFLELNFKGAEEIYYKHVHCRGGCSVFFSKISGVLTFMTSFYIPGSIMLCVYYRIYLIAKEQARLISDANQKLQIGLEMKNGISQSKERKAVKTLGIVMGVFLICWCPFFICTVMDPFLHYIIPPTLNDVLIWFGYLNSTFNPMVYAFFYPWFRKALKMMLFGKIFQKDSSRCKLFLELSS
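Test system – hTAAR1-expressing CHO RD-HGA16 cells, Gα16-coupled · Reagent – β-PEA at EC80 concentration, post-compound challenge · Compound dosing – 3 µM, single point · Timing – 140 s kinetic read after compound, 140 s after agonist · Detection – Fluo-8 intracellular calcium dye fluorescence, real-time kinetic reads · Control set – DMSO and EC80 PEA controls · Repeats – n of 1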
TAAR1 agonist: human TAAR1 agonism. Q96RJ0. CHO RD-HGA16 TAAR1, Fluo-8 calcium fluorescence; vehicle wells 0%, saturating PEA agonist 100%. activation, % at 3 µM. 360,000 tested, 0.99% active. AID 624467;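 active means activation above the mean activation of all test compounds in the run plus 3 SD, cut at about 38% in these data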
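System: CHO-derived RD-HGA16 cells with stable Gα16 and human TAAR1 / Times: 17-24 h plating, Fluo-8 75 min 37 °C, 30 min RT / Technique: calcium-sensitive Fluo-8 signal, excitation 470-495, emission 515-575 nm / Measure: % activation relative to PEA EC100 response / Benchmarks: DMSO and PEA EC100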
TAAR1 nonsel count: counter-screen for TAAR1 antagonists: nonselective antagonists; shares compounds with TAAR1 antag; counterscreen cell line, calcium fluorescence, antagonist mode; inhibition, % at 3 µM; 2,400 tested, 77% active; in the data active means inhibition above about 22%;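 further: CHO-Ga16 host cells stimulated with ATP at an EC80 level; 0% = agonist EC80 plus vehicle and 100% = vehicle without agonist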
TAAR1 ant conf: human TAAR1 antagonism, confirmed | shares compounds with TAAR1 antag | TAAR1-expressing cells, fluorescence antagonist read-out | inhibition, % at 3 µM | 2,400 tested, 40% active | AID 651785; in the data active means inhibition above about 49%;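 further: CHO-Ga16 host cells challenged with agonist PEA near its EC80; 0% = agonist at EC80 plus vehicle and 100% = vehicle with no agonist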
Ga16 nonsel ag: nonselective Ga16 agonist in TAAR1 antagonist counter-screen; shares compounds with TAAR1 antag; Ga16-expressing cells, calcium fluorescence, agonist counterscreen; activation, % at 3 µM; 2,400 tested, 18% active; AID 651953; in the data active means activation above about 12%;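 further: 0% = vehicle wells and 100% = saturating stimulus response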
TAAR1 ag counter: TAAR1 agonism, antagonist counter-screen | shares compounds with TAAR1 antag | hTAAR1 cell line, fluorescence activation, agonist mode | activation, % at 3 µM | 2,400 tested, 2% active | AID 651955; in the data active means activation above about 37%;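 further: CHO cells stably expressing TAAR1 with calcium dye readout; 0% = DMSO vehicle and 100% = full agonist response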
The depositor's hits bear a star; . = no result given. An excerpt weighted towards active compounds, which were near 4.2% of everything screened.

SMILES	GalR3 antag	OX1R antag-1	CHO parental Ca	OX1R antag-2	TAAR1 antag	TAAR1 agonist	TAAR1 nonsel count	TAAR1 ant conf	Ga16 nonsel ag	TAAR1 ag counter
N=C1SCC(=O)N1c1ncc(Cc2ccc(F)cc2)s1	1	23	32	27	15	0	.	.	.	.
CCc1ccccc1NC(=O)CN1CCN(C(=O)c2ccc(OCc3cn4ccccc4n3)cc2)CC1	4	.	.	.	-17	1	.	.	.	.
O=C(OCC(=O)N1CCc2ccccc21)c1c2c(nc3ccccc13)CCCC2	-6	40	-20	-23	57*	3	24*	37	1	3
CC1CN(C(=O)/C=C/c2ccccc2[N+](=O)[O-])CC(C)O1 (stereo not drawn)	-6	24	14	-1	1	2	.	.	.	.
C1CN(CC2COC(CN3CCOCC3)CO2)CCO1 (stereo not drawn)	-1	.	.	.	8	1	.	.	.	.
COc1ccc(Cl)cc1C(=O)OCC(=O)Nc1sccc1C(N)=O	-3	18	-17	1	57*	24	26*	50*	11	14
Cc1ccc(C)c(N2CCN(C(=O)CCc3nc(-c4ccccc4Cl)no3)CC2)c1	-7	23	-23	-15	59*	3	26*	35	5	4
COC(=O)Cc1nnn2c1[C@@H](C)[C@@H](c1ccccc1Br)OC[C@@H]2c1ccccc1	-6	.	.	.	-15	5	.	.	.	.
COc1ccc(/C=N/NC(=O)c2cc3c(ccc4ccccc43)o2)c(OC)c1	-2	.	.	.	63*	1	22*	44	4	2
COc1ccc(-c2cc3nc(NCCN4CCCC4)n(C)c(=O)c3s2)cc1OC	-2	.	.	.	-9	0	.	.	.	.
Cc1ccc(S(=O)(=O)NN2C(=O)c3ccccc3NC2(C)C)cc1	-7	-3	-10	-2	-9	5	.	.	.	.
CCOC(=O)c1nn(-c2ccccc2)c(C#N)c1N	-5	17	-4	-11	9	6	.	.	.	.
CC(C)(C)c1ccc(C(=O)NC(=S)N2CCOCC2)cc1	-1	1	0	-13	-8	7	.	.	.	.
COc1cc(C(=O)OCc2csc(CC(=O)Nc3cc(C)ccc3C)n2)ccc1OC(F)F	-5	.	.	.	66*	9	42*	53*	8	5
COc1ccc(-c2c(-c3cc(OC)cc(OC)c3)n(C)c3ccc(-c4cnc(OC)nc4)cc23)cc1	-6	11	-21	-8	-9	10	.	.	.	.
CCN(CC(=O)Nc1ccc(NC(C)=O)cc1)C(=O)c1oc2ccccc2c1C	-1	14	-11	-26	-9	3	.	.	.	.
CCOC(=O)c1c(S(=O)(=O)NCCc2ccc(OC)c(OC)c2)c(C)n(C)c1C	-2	21	-2	-12	-26	3	.	.	.	.
CC[C@@H](C)[C@@H](C(=O)N1CCN(C(=O)OC(C)(C)C)CC1)n1cc(CCCCNC(=O)OC(C)(C)C)nn1	-2	32	-15	-13	69*	25	42*	61*	13*	13
COc1cc(-c2cc(C(=O)OCC(=O)NC3CC3)c3ccccc3n2)cc(OC)c1OC	-3	18	-22	-12	68*	13	27*	41	8	10
O=C(Nc1cccc(/C=C/c2nc3ccccc3c(=O)[nH]2)c1)c1ccccc1Cl	0	31	-10	-24	68*	10	30*	48	12*	5
c1ccc2c3n(nc2c1)CCCCO3	-1	3	-9	-22	-7	8	.	.	.	.
COc1ccc(-c2cc(C)no2)cc1S(=O)(=O)N1CCOc2ccccc21	-2	17	-13	0	-10	-1	.	.	.	.
COc1ccc2nc(C)cc(N/N=C/c3cccc(OC)c3O)c2c1	-8	2	-26	-32	-8	0	.	.	.	.
Cc1cccc(OCC(=O)NNC(=O)Nc2cccc(Cl)c2)c1C	0	6	-12	-13	13	8	.	.	.	.
COc1ccc(N2CC(O)=C(c3nc4ccccc4s3)C2=N)cc1	-1	12	10	3	35	33	.	.	.	.
SMILES	GalR3 antag	OX1R antag-1	CHO parental Ca	OX1R antag-2	TAAR1 antag	TAAR1 agonist	TAAR1 nonsel count	TAAR1 ant conf	Ga16 nonsel ag	TAAR1 ag counter
CC(=O)Nc1ccc(S(=O)(=O)Nc2ccc3c(c2)OCO3)cc1	-11	31	-6	-7	-15	2	.	.	.	.
O=S1(=O)N[C@@H](Cc2ccccc2)COc2cccc(N3CCN(Cc4ccccc4F)CC3)c21	-7	.	.	.	71*	10	35*	50*	10	11
Cc1cc(NC(=O)c2ccc3c(c2)OCCO3)ccc1NC(=O)c1cc2ccccc2o1	1	4	0	-19	85*	23	38*	73*	9	24
Cc1ccccc1NC(=O)Cc1nc(CSc2nnc(-c3ccc4c(c3)OCO4)o2)cs1	3	35	-9	-8	55*	15	25*	37	8	5
CC(C)(C)OC(=O)NCCCCCNC(=O)c1[nH]cnc1C(=O)Nc1ccccc1	-7	10	-15	-9	57*	13	19	31	6	10
CCn1nc(CC(=O)Nc2ccc(-n3cnnn3)c(C)c2)c2ccccc2c1=O	-2	29	-14	-19	4	2	.	.	.	.
O=[N+]([O-])c1ccc(SNc2ccccc2)c([N+](=O)[O-])c1	-5	.	.	.	31	4	.	.	.	.
COc1ccc(C(=O)Nc2cccc(NC(=O)c3cccs3)c2)cc1OC	-3	75*	-13	2	62*	16	26*	29	7	3
CC(=O)Nc1ccc(Nc2cc(N(C)C)c3nonc3c2[N+](=O)[O-])cc1	-10	.	.	.	-5	0	.	.	.	.
COc1ccc(NC(=O)Cc2csc(NC(=O)Nc3ccccc3OC)n2)c(OC)c1	-3	5	-11	-25	69*	15	17	38	9	10
